CSN deneddyl inh: CSN deneddylation inhibition. Q92905. Purified CSN, SCF-Nedd8-OG deneddylation, fluorescence polarization. inhibition, % at 12.5 µM. 0.38% of 360,000 active. AID 651999;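 active = pattern-corrected inhibition above about 35%, with an unprinted fluorescence ratio check between 0.5 and 1.5, limit read from the data, passing the limit was not always enough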;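 note: 0% = enzyme with substrate and 100% = substrate without enzyme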
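Material: human Csn5 produced in HEK293T cells; Input: enzyme 0.24 nM; Reagent: SCFSkp2-Nedd8OG substrate at 10 nM final; Dosing: 12.5 µM compound; Incubation: 90 min reaction at room temperature; Detection: fluorescence polarization of the substrate; Evaluation: % inhibition of substrate cleavage by Csn5; Control set: substrate-only high control, full reaction low control.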
Myeloid diff MLP: promotes myeloid progenitor differentiation | ER-HoxA9 myeloid progenitors, lysozyme-GFP differentiation, flow cytometry | calls only at 10 µM | 1% of 360,000 active;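 active = normalized GFP-positive differentiation at or above the plate's own cutoff, the solvent-only control mean plus 3 SD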;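 note: cells exposed to compound for four days before flow analysis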
HNF4A DNA FP: change in binding of human HNF4 alpha to DNA; P41235; HNF4a-FITC DNA binding, fluorescence polarization, 1 h; activity change, % at 10 µM; 0.3% of 360,000 active; AID 1224865; in the data active = activity change above about 30%, passing the limit was not always enough
Target sequence (P41235 whole entry, looked up): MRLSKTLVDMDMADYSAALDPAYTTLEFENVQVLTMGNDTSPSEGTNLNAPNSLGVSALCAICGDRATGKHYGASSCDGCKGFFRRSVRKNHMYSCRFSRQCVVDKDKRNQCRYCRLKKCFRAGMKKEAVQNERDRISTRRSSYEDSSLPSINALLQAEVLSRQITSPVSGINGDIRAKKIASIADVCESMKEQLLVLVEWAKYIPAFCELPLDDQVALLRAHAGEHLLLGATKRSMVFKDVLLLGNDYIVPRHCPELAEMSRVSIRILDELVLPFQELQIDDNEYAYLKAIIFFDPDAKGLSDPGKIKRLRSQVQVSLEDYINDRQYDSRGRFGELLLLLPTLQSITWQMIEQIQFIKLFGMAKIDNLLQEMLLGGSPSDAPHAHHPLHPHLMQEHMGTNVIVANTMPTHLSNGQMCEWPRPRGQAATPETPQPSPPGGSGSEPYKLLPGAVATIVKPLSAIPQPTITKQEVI
Granule exo inh: blocks lytic granule exocytosis | TALL-104 LAMP-1 surface exposure, flow cytometry; cells stimulated with thapsigargin and PMA | inhibition, % at 10 µM | 0.66% of 360,000 active | AID 651702;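 active = inhibition above about 55%, limit read from the data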
Myeloid diff: myeloid differentiation induction | 2% of 2,300 active | shares compounds with Myeloid diff MLP | calls only | ER-HoxA9 myeloid progenitors, GFP/Mac1 double-positive flow;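 active = share of green or green-and-red cells above 9 and 9% in run 1 or 4 and 3% in run 2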
GFP autofluor: compound fluorescence in myeloid differentiation counter-screen; shares compounds with Myeloid diff MLP; 7.4% of 2,300 active; fluorescence response, % (no concentration beside the values); AID 651707; ER-HoxA9 myeloid progenitors, no estrogen, GFP autofluorescence flow cytometry; vehicle wells 0%, positive control 100%;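 active = over 5% cells positive for green fluorescent reporter, or over 2% positive for both it and APC stain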;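 note: range taken on the double positive population between DMSO and positive control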
* hit, by the source's call; i = inactive; ? = inconclusive; . = not tested or not shown; + = active, no number. In the library only some 2.2% were active in any assay of this set; here they are far more common.

SMILES	CSN deneddyl inh	Myeloid diff MLP	HNF4A DNA FP	Granule exo inh	Myeloid diff	GFP autofluor
COc1ccc(CN=Cc2c(O)[nH]c3ccccc23)cc1	1	i	3	-1	.	.
Cn1nccc1C(=O)NC1CCCc2c1cnn2-c1ccc(C(C)(C)C)cc1 (centres undefined)	4	i	0	7	.	.
COc1ccc(-c2noc(CCC(=O)N3CCN(c4cccc(C(F)(F)F)c4)CC3)n2)cc1	5	+	1	4	i	0
CCOc1ccc(-c2nc(CS(=O)(=O)CC(=O)NCc3ccc(F)cc3)c(C)o2)cc1	1	i	-1	-6	.	.
COc1ccc([C@H]2N[C@]3(CCCN(Cc4cccn4C)C3=O)[C@H]3C(=O)N(Cc4ccccc4)C(=O)[C@@H]23)cc1	0	i	-1	4	i	1
CC(C)[C@H](NC(=O)N1CCn2c1nc1ccccc12)C(=O)N1CCCCC1	3	i	-1	-2	.	.
CC1(C)CC(NC(=O)c2ccc(Cl)c(S(=O)(=O)N(Cc3ccccc3)c3ccccc3)c2)CC(C)(C)N1	2	i	2	-2	.	.
NNc1nc2c(F)cccc2s1	-4	i	-3	2	.	.
CSc1ccccc1NC(=O)Nc1ccc(Cl)cc1	4	i	-3	1	i	0
CCCCNC(=O)c1c(O)c2cccc3c2n(c1=O)CCC3	-7	i	1	1	.	.
O=C1NC(=O)c2cc(NC(=O)C3CCCO3)ccc21 (centres undefined)	-1	i	-2	-1	i	0
COc1ccc(-n2nc(C(=O)NCC(=O)N(C)Cc3ccccc3)c3ccccc3c2=O)cc1OC	-1	i	2	-9	.	.
COc1cc(CNc2ccc3[nH]c(=O)[nH]c3c2)ccc1OCc1ccc(F)cc1	-2	i	1	18	i	0
COC(=O)[C@H](CCSC)NC(=O)NCc1cccs1	0	i	-3	0	i	0
O=C(N/N=C/c1coc2ccccc2c1=O)c1ccccc1	6	i	2	-1	.	.
NNc1nc2c(F)cc(F)cc2s1	-6	+	0	3	i	0
O=C(CNC(=O)C1CC(=O)N(c2cccc3ccccc23)C1)Nc1ccccc1Br (centres undefined)	-2	i	-4	-2	.	.
Cc1cc(NC(=O)CN2CCC(n3nnc4cc(C(F)(F)F)ccc43)CC2)no1	4	+	1	0	i	0
CCOC(=O)/C=C1\Nc2ccccc2OC1=O	-5	+	1	-2	i	0
CCOC(=O)C(NC(=O)Nc1ccccc1)(OCC)C(F)(F)F (centres undefined)	-4	i	-2	-9	.	.
COc1cccc(C(=O)Nc2ccncc2)c1OC	-1	i	-1	-4	.	.
COCc1cc(C)nc2sc(C(=O)N3CCCCC3)c(N)c12	1	i	1	0	i	0
COc1ccc2c(ccc[n+]2CC(=O)c2ccc(C)cc2)c1	4	i	4	-3	.	.
Cc1noc(C)c1C(=O)N1CCC1(C)C(=O)NS(=O)(=O)c1ccc(Cl)cc1 (centres undefined)	2	i	-1	-2	.	.
CCOC(=O)c1ccc(NC(=O)CN2CCc3ccccc3C2)cc1	-7	i	5	8	i	2
SMILES	CSN deneddyl inh	Myeloid diff MLP	HNF4A DNA FP	Granule exo inh	Myeloid diff	GFP autofluor
CCN(CC)CCNC(=O)c1ccc(NC(=O)c2ccc(C(=O)c3ccccc3)cc2)cc1	-1	i	-2	-1	.	.
Cc1ccc(-n2nnnc2-c2ccccc2)cc1	-8	i	3	1	.	.
CCn1cc([N+](=O)[O-])c(=O)c2cc(F)c(N3CCOCC3)cc21	-2	i	-1	-8	.	.
CC(C)CC(=O)c1c[nH]c(C(=O)NCCc2ccccn2)c1	0	i	-2	0	i	0
COc1ccccc1CNC(=O)CSc1ccsc1[N+](=O)[O-]	-2	i	0	-2	i	1
Cc1csc(SCC(=O)c2c(N)n(CC(C)C)c(=O)n(C)c2=O)n1	-3	+	6	-1	i	51*
CC(=O)NN1C(=O)c2ccc3c4c(ccc(c24)C1=O)C(=O)N(NC(C)=O)C3=O	-1	+	0	12	i	0
COc1cccc(OC)c1C(=O)Nc1ccc2c(c1)CCCN2S(=O)(=O)c1ccc(C)cc1	-1	i	-2	-2	.	.
Cc1ccc(N2CCN(C(=O)c3[nH]c(C(F)(F)F)nc3-c3ccccc3)CC2)cc1	1	i	-1	0	.	.
CCOc1ccccc1NS(=O)(=O)c1ccc2oc(=O)ccc2c1	1	i	0	11	.	.
Cc1nn(C)c(N)c1[N+](=O)[O-]	-6	i	-1	-1	.	.
COC(=O)c1ccc(C2=NOC(C)(c3nnc(Cc4ccccc4)o3)C2)cc1 (centres undefined)	0	i	2	-4	.	.
O=[N+]([O-])c1ccc(CN2CCC(Cc3ccccc3)CC2)cc1	-2	i	-2	52	.	.
O=C(Cc1ccccc1)N1CCN(S(=O)(=O)c2cccc([N+](=O)[O-])c2)CC1	-1	i	-2	2	.	.
COc1ccccc1CCNC(=O)C(=O)Nc1cc2c3c(c1)CC(=O)N3CCC2	0	i	0	-1	.	.
NC(=O)C1CCN(C(=O)c2ccco2)CC1	1	i	0	-1	i	0
O=C(Nc1nc(-c2cccnc2)cs1)c1ccc(S(=O)(=O)N2CCOCC2)cc1	2	i	1	-1	i	2
CCN(C(=O)COC(=O)c1oc2ccc(OC)cc2c1C)C1CCS(=O)(=O)C1 (centres undefined)	4	i	-1	-3	.	.
O=C(Cc1csc(Nc2nc(=S)[nH]c3ccccc23)n1)NCc1ccc(Cl)cc1	3	i	1	-1	.	.
CCn1ncc(C2=NOC(C(=O)Nc3cc(OC)c(Cl)cc3OC)C2)c1C (centres undefined)	-6	i	4	0	i	0
C=CCNC(=S)N1CCC(C(=O)c2ccc(F)cc2)CC1	5	i	-2	6	.	.
c1ccc2c(c1)CCc1c(-c3ccncc3)n[nH]c1-2	-2	+	-3	-1	i	0
Nn1c(SCC(=O)Nc2c(Cl)cccc2Cl)nncc1=O	5	i	-3	13	.	.
CN1CCN(c2ccccc2/C=C2/C(=O)Nc3ccccc32)CC1	-4	i	4	?	i	83*
COCCNC(=O)c1c(N)n(CCC2=CCCCC2)c2nc3ccccc3nc12	-9	i	-5	-2	i	0
Cc1ccc(-c2nnc(-c3ccc(NC(=O)Cc4cccs4)cc3)o2)cc1	6	+	-5	-3	i	0

Screening results: PubChem BioAssay, several laboratories
